Where two headings read alike, the source gives them in different places.
Columns and labels:
[1] = cited from earlier work
[2] = assay type: in vivo, human; details: for AUClast geometric mean ratio (90% CI): dapoxetine with udenafil combined therapy/dapoxetine monotherapy; for half-life: t1/2β
In short: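 Six-sequence, three-period crossover in healthy men aged 20–45, fasted, with a 7-day washout. Single oral doses of dapoxetine 60 mg alone or with udenafil 200 mg. EDTA plasma was sampled from predose to 48 h. Parent and desmethyl metabolite were measured by UPLC-MS/MS with deuterated internal standards. Non-compartmental analysis: AUClast by trapezoidal rule, AUC0~∞ = AUClast + Clast/λz, CL/F = dose/AUC0~∞. Ratios from log-transformed mixed-model ANOVA with 90% CI.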

[3] = Tolerability / adverse drug reactions in healthy male subjects; assay type: in vivo, human; details: for Abdominal discomfort: number of events / Abdominal discomfort: number of subjects / Adverse drug reactions, total: number of events / Decreased appetite: number of events / Decreased appetite: number of subjects / Diarrhea: number of events / Diarrhea: number of subjects / Dizziness: number of events / Dizziness: number of subjects / Headache: number of events / Headache: number of subjects / Insomnia: number of events / Insomnia: number of subjects / Nausea: number of events / Nausea: number of subjects / Ocular hyperemia: number of events / Ocular hyperemia: number of subjects / Somnolence: number of events / Somnolence: number of subjects / Suicidal ideation: number of events / Suicidal ideation: number of subjects / Vomiting: number of events / Vomiting: number of subjects / hyperhidrosis: number of events / hyperhidrosis: number of subjects / Adverse drug reactions, total: number of subjects: n=23 per treatment; for Adverse drug reactions, total: number of subjects / tolerability: udenafil 200 mg, dapoxetine 60 mg; for tolerability: alone or concomitantly, single oral doses
In short: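 Safety was monitored through each 48 h period and at follow-up 5–9 days after the last dose. Assessments were vital signs, 12-lead ECGs, hematology, blood chemistry, urinalysis, physical examinations and adverse-event monitoring. Each event was recorded with its symptoms/signs, duration, intensity, relation to study drug, action taken, outcome and seriousness. Counts are given as subjects and as events.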

[4] = cited from earlier work; remark: listed apart in the source
[5] = integrated analysis of five trials, 6,081 patients; cited from earlier work
[6] = rats; cited from earlier work
[7] = cited from earlier work; remark: listed apart in the source
[8] = assay type: in vivo, human; details: for half-life: t1/2β; for half-life / CL/F: mean ± SD; for half-life / Tmax / CL/F: n=22; for Tmax: median (min, max); for pharmacokinetic interaction with dapoxetine: single oral doses; for AUClast geometric mean ratio (90% CI): udenafil with dapoxetine combined therapy/udenafil monotherapy
In short: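 Crossover in healthy fasted men: single oral udenafil 200 mg alone or with dapoxetine 60 mg, with 240 mL water and a 1-week washout. Blood was taken 0.25–48 h postdose into EDTA and spun at 1,800 g, 4°C. Udenafil (5.0–2,000.0 ng/mL) and DA-8164 (0.25–100.00 ng/mL) were measured by UPLC-MS/MS. Non-compartmental AUC and CL/F were derived. Geometric mean ratios with 90% CI came from log-transformed mixed-model ANOVA.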

[9] = assay type: in vivo, human; details: two-compartment model, WinNonlin
[10] = cited from earlier work; remark: listed apart in the source
[11] = cited from earlier work; remark: listed apart in the source
[12] = combined therapy/dapoxetine monotherapy
[13] = male, human, plasma, oral, 60 mg
[14] = combined therapy/udenafil monotherapy
[15] = male, human, plasma, oral, 200 mg
[16] = male, human, plasma, oral, 200 mg, udenafil 200 mg alone
[17] = male, human, plasma, oral, udenafil 200 mg + dapoxetine 60 mg
[18] = udenafil 200 mg + dapoxetine 60 mg

CN(C)[C@@H](CCOc1cccc2ccccc12)c1ccccc1 [Dapoxetine]
increase in AUC of active moiety with ketoconazole [1]: 88%
increase in Cmax of active moiety with ketoconazole [1]: 23%
increase in parent drug AUC with ketoconazole [1]: 99%
increase in parent drug Cmax with ketoconazole [1]: 35%
AUC0~∞ geometric mean ratio (90% CI) [2, 12]: 1.117 (1.048–1.191)
CL/F geometric mean ratio (90% CI) [2, 12]: 0.895 (0.840–0.954)
Cmax geometric mean ratio (90% CI) [2, 12]: 0.837 (0.758–0.925)
t1/2β geometric mean ratio (90% CI) [2, 12]: 0.947 (0.873–1.028)
Cmax geometric mean ratio (90% CI) ([2]; combined therapy/dapoxetine monotherapy, listed as dapoxetine): 0.837
CL/F ([2]; dapoxetine 60 mg + udenafil 200 mg, mean ± SD, n=20): 26.59 ± 9.22 L/h
CL/F ([2]; dapoxetine 60 mg alone, mean ± SD, n=20): 30.41 ± 11.99 L/h
Tmax ([2]; dapoxetine 60 mg alone, median (min, max), n=20): 1.00 (0.50, 2.00) h
AUClast geometric mean ratio (90% CI) [2]: 1.125 (1.044–1.213)
AUClast geometric mean ratio (90% CI) ([2]; listed as dapoxetine): 1.125
AUC(0-inf) [2, 13]: 2360 ng·h/mL
Cmax [2, 13]: 437 ± 143 ng/mL
Tmax [2, 13]: 1 h
half-life ([2]; male, human, plasma, oral, 60 mg, dapoxetine 60 mg alone, mean ± SD, n=20): 16.2 ± 6.72 h
half-life ([2]; male, human, plasma, oral, span over dapoxetine alone and with udenafil): 15.3 to 16.2 h
AUC(0-t) ([2]; male, human, plasma, po, 60 mg): 2100 ng·h/mL
Abdominal discomfort: number of events [3]: 1 (1)
Abdominal discomfort: number of subjects [3]: 1 (1)
Adverse drug reactions, total: number of events [3]: 24
Decreased appetite: number of events [3]: 0 (0)
Decreased appetite: number of subjects [3]: 0 (0)
Diarrhea: number of events [3]: 2 (2)
Diarrhea: number of subjects [3]: 2 (2)
Dizziness: number of events [3]: 5 (5)
Dizziness: number of subjects [3]: 5 (5)
Headache: number of events [3]: 2 (2)
Headache: number of subjects [3]: 2 (2)
Insomnia: number of events [3]: 0 (0)
Insomnia: number of subjects [3]: 0 (0)
Nausea: number of events [3]: 11 (11)
Nausea: number of subjects [3]: 11 (11)
Ocular hyperemia: number of events [3]: 0 (0)
Ocular hyperemia: number of subjects [3]: 0 (0)
Somnolence: number of events [3]: 1 (1)
Somnolence: number of subjects [3]: 1 (1)
Suicidal ideation: number of events [3]: 0 (0)
Suicidal ideation: number of subjects [3]: 0 (0)
Vomiting: number of events [3]: 2 (2)
Vomiting: number of subjects [3]: 2 (2)
hyperhidrosis: number of events [3]: 0 (0)
hyperhidrosis: number of subjects [3]: 0 (0)
Adverse drug reactions, total: number of subjects [3]: 12
tolerability [3]: well tolerated
initial half-life ([4]; biphasic elimination): approximately 1.4 hours
plasma concentration as share of peak concentration ([4]; by 24 hours after drug administration): approximately 5%
Tmax [4]: 1.0 to 1.3 h
PE profile measures compared with placebo [5]: improved significantly

CCCOc1ccc(S(=O)(=O)NCCC2CCCN2C)cc1-c1nc2c(CCC)nn(C)c2c(=O)[nH]1 (centres unmarked) [Udenafil]
absolute oral bioavailability [6]: 38.0%–55.6
increase of mean AUClast on co-administration of ketoconazole [7]: 3.2 fold
increase of mean Cmax on co-administration of ketoconazole [7]: 1.9 fold
metabolic AUC ratio ([7]; udenafil administered alone): 1.71
metabolic AUC ratio ([7]; udenafil in combination with ketoconazole): 0.19
AUC0~∞ geometric mean ratio (90% CI) [8, 14]: 0.923 (0.867–0.983)
CL/F geometric mean ratio (90% CI) [8, 14]: 1.084 (1.017–1.154)
Cmax geometric mean ratio (90% CI) [8, 14]: 0.864 (0.789–0.947)
t1/2β geometric mean ratio (90% CI) [8, 14]: 0.984 (0.948–1.022)
Cmax geometric mean ratio (90% CI) ([8]; combined therapy/udenafil monotherapy, listed as udenafil): 0.864
AUC(0-inf) [8, 15]: 4930 ng·h/mL
Cmax [8, 15]: 693 ± 206 ng/mL
half-life [8, 16]: 11 ± 1.64 h
Tmax [8, 16]: 1 h
half-life [8, 17]: 10.8 ± 1.27 h
Tmax [8, 17]: 2 h
AUC(0-t) ([8]; male, human, plasma, po, 200 mg): 4730 ng·h/mL
pharmacokinetic interaction with dapoxetine [8, 18]: no clinically significant pharmacokinetic interactions
pharmacokinetic interaction with dapoxetine ([8]; udenafil 200 mg + dapoxetine 60 mg, listed as udenafil): no significant pharmacokinetic interactions
CL/F [8, 18]: 47.31 ± 14.07 L/h
CL/F ([8]; udenafil 200 mg alone): 43.69 ± 12.21 L/h
AUClast geometric mean ratio (90% CI) [8]: 0.923 (0.863–0.987)
AUClast geometric mean ratio (90% CI) ([8]; listed as udenafil): 0.923
absorption rate constant (ka) ([9]; combined therapy with dapoxetine): 0.50 ± 0.17 h⁻¹
absorption rate constant (ka) ([9]; monotherapy): 0.84 ± 0.29 h⁻¹
Abdominal discomfort: number of events [3]: 0 (0)
Abdominal discomfort: number of subjects [3]: 0 (0)
Adverse drug reactions, total: number of events [3]: 4
Decreased appetite: number of events [3]: 1 (1)
Decreased appetite: number of subjects [3]: 1 (1)
Diarrhea: number of events [3]: 0 (0)
Diarrhea: number of subjects [3]: 0 (0)
Dizziness: number of events [3]: 1 (1)
Dizziness: number of subjects [3]: 1 (1)
Headache: number of events [3]: 0 (0)
Headache: number of subjects [3]: 0 (0)
Insomnia: number of events [3]: 1 (1)
Insomnia: number of subjects [3]: 1 (1)
Nausea: number of events [3]: 0 (0)
Nausea: number of subjects [3]: 0 (0)
Ocular hyperemia: number of events [3]: 1 (1)
Ocular hyperemia: number of subjects [3]: 1 (1)
Somnolence: number of events [3]: 0 (0)
Somnolence: number of subjects [3]: 0 (0)
Suicidal ideation: number of events [3]: 0 (0)
Suicidal ideation: number of subjects [3]: 0 (0)
Vomiting: number of events [3]: 0 (0)
Vomiting: number of subjects [3]: 0 (0)
hyperhidrosis: number of events [3]: 0 (0)
hyperhidrosis: number of subjects [3]: 0 (0)
Adverse drug reactions, total: number of subjects [3]: 3
tolerability [3]: well tolerated
terminal half-life (t1/2β) ([10]; oral): 7.3 to 12.1 h
time to reach peak concentration (tmax) ([10]; oral): 0.8 to 1.3 h
ka ([10]; previously reported): 0.70 ± 0.26 h⁻¹

CN1CC(=O)N2[C@H](c3ccc4c(c3)OCO4)c3[nH]c4ccccc4c3C[C@@H]2C1=O [tadalafil]
pharmacokinetic interaction with dapoxetine [11]: no clinically significant pharmacokinetic interactions
